Assay outcomes deposited in PubChem BioAssay by Broad Institute.
The full list was thinned out, with hits kept by preference.
T cruzi growth-1 = T. cruzi intracellular proliferation inhibitors, primary screen, cell-based, beta-gal Tulahuen parasites, NIH3T3 host, luminescence; T. cruzi beta-gal in NIH3T3, GalScreen luminescence, 90 h; inhibition, % at 8.34 µM; 77,000 compounds, 5.9% hits;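 active = mean inhibition above about 93%, with at least 55% of replicates each passing it, limit read from the data, passing the limit was not always enough; inconclusive = only one of those two conditions holds; inactive = neither condition holds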
KDM4C inh = inhibitors of GASC-1 (KDM4C) histone demethylase, primary screen, biochemical, single concentration HTS. AID 720574, 2013. 96,000 compounds, 0.15% hits. inhibition, % at 12.5 µM. GST-KDM4C 2-372, H3K9me3 peptide, LANCE TR-FRET. Lysine-specific demethylase 4C (Homo sapiens), Q9H3R0;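 active = mean replicate inhibition above about 25%, with at least 55% of replicates also reaching it, limit read from the data, passing the limit was not always enough; inconclusive = only one of those two conditions met; inactive = neither condition met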
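Test system – GST-tagged GASC-1 (JMJD2C) catalytic fragment, aa 2-372 · Medium – HEPES buffer, pH 7.5, plus ascorbate · Reagent – H3K9me3 peptide with Fe(II)/2OG · Compound – one test concentration per compound · Timing – 30 min reaction, 60 min detection, RT · Technique – TR-FRET with Eu antibody and ULight streptavidin, EDTA stop · Read-out basis – inhibition from TR-FRET ratio decrease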
IDH1 mut inh = inhibitors of IDH1 R132H reductase, primary screen, biochemical, plate reader, single point; AID 624101, 2012; 70,000 compounds, 0.18% hits; inhibition, % at 10 µM; Isocitrate dehydrogenase [NADP] cytoplasmic (Homo sapiens), O75874; diaphorase/resazurin fluorescence, 60 min; in the data active = inhibition above about 34%; inconclusive = no clear call, values can overlap the other calls; inactive = below about 11%;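 note: 0% = DMSO and 100% = no enzyme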
Target sequence (O75874 whole entry R132H): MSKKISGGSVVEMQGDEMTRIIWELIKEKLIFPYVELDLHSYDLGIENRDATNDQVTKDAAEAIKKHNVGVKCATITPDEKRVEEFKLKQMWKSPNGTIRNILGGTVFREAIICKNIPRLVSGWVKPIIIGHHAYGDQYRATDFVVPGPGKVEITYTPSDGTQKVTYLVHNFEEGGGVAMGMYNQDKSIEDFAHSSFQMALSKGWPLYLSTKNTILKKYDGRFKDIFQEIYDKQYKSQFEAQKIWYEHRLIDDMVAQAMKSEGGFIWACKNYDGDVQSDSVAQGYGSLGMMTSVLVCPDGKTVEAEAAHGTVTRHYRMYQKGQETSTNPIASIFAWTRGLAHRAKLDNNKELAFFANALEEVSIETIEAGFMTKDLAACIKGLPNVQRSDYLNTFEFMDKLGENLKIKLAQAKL
T cruzi growth-2 = T. cruzi intracellular proliferation inhibitors, confirmation, cell-based, NIH3T3 host, beta-gal parasite, luminescence, cherry-pick; shares compounds with T cruzi growth-1; T. cruzi beta-gal in NIH3T3, GalScreen luminescence, 90 h; inhibition, % at 8.35 µM; 5,600 compounds, 72% hits; AID 651739, 2012;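 active = mean replicate inhibition above about 95% and at least 55% of replicates individually reaching it, limit read from the data; inconclusive = only one of the two criteria is met; inactive = neither criterion is met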
T cruzi growth-3 = inhibitors of intracellular T. cruzi replication, confirmation, NIH3T3 host cells, beta-gal parasites, cherry-pick, set 2 | shares compounds with T cruzi growth-1 | inhibition, % at 2.09 µM | 5,600 compounds, 21% hits | T. cruzi beta-gal in NIH3T3, GalScreen luminescence, 90 h;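 active = mean inhibition above about 95%, with at least 55% of replicates also reaching it, limit read from the data; inconclusive = meets just one of the two conditions; inactive = meets neither condition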;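 note: plate controls were neutral control median for no effect and positive control median for full effect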
3T3 cytotox = cytotoxicity in mouse NIH/3T3 fibroblasts, confirmation, cytotoxicity control for T. cruzi proliferation inhibitor project, cell-based, cherry-pick, single point; shares compounds with T cruzi growth-1; NIH/3T3 viability, CellTiter-Glo ATP luminescence, 90 h; cytotoxicity (signal decrease), % at 8.35 µM; 5,600 compounds, 14% hits; AID 651742, 2012;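 active = mean signal decrease across replicates above about 35% based on untreated-well scatter, with enough replicates individually passing, limit read from the data; inconclusive = no rule stated though some were filed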;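 note: 0% = median of neutral control wells and 100% = median of positive control wells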
3T3 cytotox 2 = NIH/3T3 fibroblast cytotoxicity, confirmation, cytotoxicity control, cell-based, cherry-pick, single point, set 2; shares compounds with T cruzi growth-1; NIH/3T3 viability, CellTiter-Glo ATP luminescence, 90 h; inhibition, % at 24.9 µM; 5,600 compounds, 56% hits; AID 651744, 2012;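 active = mean loss of cell viability signal at or above a set limit, and enough replicates individually reaching it; inconclusive = meets only the mean limit or only the replicate share; inactive = meets neither condition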;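 note: 0% = median of neutral control wells and 100% = median of positive control wells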
Active calls of the source: *; u = inconclusive; x = no result given.

SMILES | T cruzi growth-1 | KDM4C inh | IDH1 mut inh | T cruzi growth-2 | T cruzi growth-3 | 3T3 cytotox | 3T3 cytotox 2
C[C@@H]1CN([C@H](C)CO)C(=O)c2cc(/C=C/c3ccccc3)cnc2O[C@H]1CN(C)Cc1ccccc1 | 114* | 1 | 0 | 113* | 98* | 13 | 105*
C[C@H]1CCCCO[C@@H](CN(C)S(=O)(=O)c2cccs2)[C@@H](C)CN([C@@H](C)CO)C(=O)c2cc(NC(=O)Nc3ccc(F)cc3)ccc2O1 | 99* | 0 | -2 | 109* | 59 | 18 | 27*
C[C@H](CO)N1C[C@H](C)[C@H](CN(C)C(=O)Cc2ccccn2)Oc2ncc(/C=C/c3ccccc3)cc2C1=O | 9 | 10 | 0 | x | x | x | x
CC(Sc1nc2ccccc2[nH]1)C(=O)Nc1ccc(S(N)(=O)=O)cc1 (stereo not given) | x | x | 0 | x | x | x | x
Cn1c(=O)c(C(=O)NCCCO)c(O)c2ccccc21 | x | x | 0 | x | x | x | x
Cc1ccc2nc(-c3cccc(Br)c3)cc(C(=O)NCc3cccnc3)c2c1 | x | x | 0 | x | x | x | x
O=C(N/N=C/c1ccccc1)c1ccccc1O | x | x | 1 | x | x | x | x
COc1ccc(C#Cc2ccc3c(c2)[C@H]2[C@H](CCN2C(=O)C2CC2)[C@H](CO)N3)cc1 | 104* | 2 | x | 110* | 67 | 0 | 41*
O=C(C[C@@H]1CC[C@@H]2[C@H](COC[C@H](O)CN2S(=O)(=O)c2ccccc2)O1)NCc1ccc(-c2ccccc2)cc1 | 52 | -1 | x | x | x | x | x
Cc1c(Cl)cccc1NC(=O)c1ccccc1OCC(=O)Nc1ccc2c3c(cccc13)CC2 | x | x | 1 | x | x | x | x
COc1ccc(NC(=O)CN2CCN(C(=O)c3ccco3)CC2)cc1 | x | x | 0 | x | x | x | x
CN1C(=O)c2cc(NC(=O)c3cnccn3)ccc2OC[C@@H]2O[C@H](CC(=O)N[C@H]3CCN(Cc4ccccc4)C3)CC[C@H]21 | 81 | 0 | x | x | x | x | x
C[C@@H]1CCCCO[C@@H](CN(C)Cc2ccc(Cl)c(Cl)c2)[C@@H](C)CN([C@@H](C)CO)C(=O)c2cc(NS(=O)(=O)c3cccs3)ccc2O1 | u | 0 | x | 97* | 71 | -56 | 51*
C/C=C/c1ccc([C@H]2[C@@H](C#N)N(c3nc(CC)cs3)[C@H]2CO)cc1 | 109* | -2 | x | 103* | 111* | 19 | u
COC(=O)c1ccccc1NC(=O)CSc1nc2c(cc1C#N)CCCCC2 | x | x | 0 | x | x | x | x
C[C@@H]1CN([C@@H](C)CO)C(=O)c2cc(NC(=O)Nc3ccc(C(F)(F)F)cc3)ccc2O[C@@H](C)CCCCO[C@H]1CN(C)S(=O)(=O)c1ccccc1 | 109* | 0 | x | 103* | 114* | 14 | 16
Cc1ccc(N(CC(=O)Nc2ccccc2-c2ccccc2)S(C)(=O)=O)cc1 | x | x | 0 | x | x | x | x
CCCNC(=O)N1CC2(CN(C(=O)COC)C2)c2c(n(C)c3cc(OC)ccc23)[C@@H]1CO | x | 0 | x | x | x | x | x
C[C@@H]1CN([C@H](C)CO)S(=O)(=O)c2ccc(-c3cccc(F)c3)cc2O[C@@H]1CN(C)C(=O)c1cccc(F)c1 | 69 | -1 | 0 | x | x | x | x
Cc1noc(C)c1NC(=O)Nc1ccc2c(c1)C(=O)N(C)[C@@H]1CC[C@H](CC(=O)N[C@H]3CCN(Cc4ccccc4)C3)O[C@H]1CO2 | 104* | -2 | x | u | 2 | 1 | -4
CCCC#Cc1cnc2c(c1)C(=O)N([C@@H](C)CO)C[C@H](C)[C@@H](CN(C)C(=O)Nc1ccccc1F)O2 | -2 | 3 | x | x | x | x | x
CCCn1c(NCCCO)nc2ccccc21 | x | x | 0 | x | x | x | x
COC(=O)c1ccc(Cl)c(NC(=O)CSc2nnc(-c3cc(OC)cc(OC)c3)o2)c1 | x | x | 0 | x | x | x | x
COc1cccc(-c2ccc([C@H]3[C@H]4CN(Cc5cncnc5)CCCCN4[C@H]3CO)cc2)c1 | 40 | 0 | x | x | x | x | x
C[C@H](O)C#Cc1ccc2c(c1)O[C@@H](CN(C)Cc1ccncc1)[C@H](C)CN([C@@H](C)CO)S2(=O)=O | 110* | -1 | 0 | 98* | 73 | 32 | 50*
SMILES | T cruzi growth-1 | KDM4C inh | IDH1 mut inh | T cruzi growth-2 | T cruzi growth-3 | 3T3 cytotox | 3T3 cytotox 2
C[C@@H]1CN([C@H](C)CO)C(=O)c2cc(NC(=O)NC3CCCCC3)ccc2O[C@@H](C)CCCCO[C@@H]1CN(C)Cc1ccccc1 | 113* | 0 | 3 | 108* | 54 | -13 | 31*
COC(=O)c1ccc(/C=N/NC(=O)c2ccccn2)cc1 | x | x | 0 | x | x | x | x
C[C@H](CO)N1C[C@H](C)[C@H](CN(C)C(=O)Nc2cc(F)ccc2F)Oc2cc(C#CC3CCCC3)ccc2S1(=O)=O | x | -1 | 0 | x | x | x | x
CO[C@@H]1CN(C)C(=O)c2cc(NC(C)=O)ccc2OC[C@@H](C)N(Cc2ccccn2)C[C@@H]1C | 31 | 0 | 0 | x | x | x | x
COc1ccc(NC(=O)CSc2nnc3n4ncnc4c4c5c(sc4n23)COC(C)(C)C5)cc1 | x | x | 0 | x | x | x | x
C[C@@H]1CCCCO[C@@H](CN(C)S(=O)(=O)c2ccc(Cl)cc2)[C@H](C)CN([C@H](C)CO)C(=O)c2cc(NS(=O)(=O)c3ccc(Cl)cc3)ccc2O1 | 62 | 0 | x | x | x | x | x
O=C(Nc1ccccc1F)N1CCCCN2[C@H](CO)[C@@H](c3ccc(C4=CCCCC4)cc3)[C@H]2C1 | 103* | x | x | 111* | 73 | 39* | 107*
CN(C)CCNc1nc2c(c(=O)n(C)c(=O)n2C)n1Cc1ccccc1F | x | x | 0 | x | x | x | x
C[C@@H](O)C#Cc1ccc([C@@H]2[C@H](CO)N3CCCCN(C(=O)c4cccc(F)c4)C[C@@H]23)cc1 | 89 | 1 | x | x | x | x | x
OC(CNCc1ccc(Cl)cc1Cl)Cn1c(-c2ccc(F)cc2)cc2ccccc21 (stereo not given) | x | x | 0 | x | x | x | x
C[C@@H](NC(=O)C[C@H]1CC[C@H]2[C@@H](COC[C@@H](O)CN2Cc2ccc(C(F)(F)F)cc2)O1)c1ccccc1 | u | 6 | x | 66 | 61 | 12 | 8
CC(C)NC(=O)N(C)C[C@H]1Oc2c(NS(=O)(=O)c3cn(C)cn3)cccc2C(=O)N([C@@H](C)CO)C[C@H]1C | 61 | 13 | x | x | x | x | x
